The test system of experiment [1] is SQ20B. Description: Cytotoxicity against human SQ20B cells after 72 hrs by MTT assay. The experiment is classed as functional, cell-based. In a few lines:
(§1)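 Cells grown in RPMI with 10% FCS, 2 mM glutamine and antibiotics at 37 °C, 5% CO2, seeded at 2 × 10³ cells/well. Treated 72 h, then MTT 0.4 mg/ml for 4 h at 37 °C. Formazan dissolved in DMSO, absorbance read at 560 nm. Untreated wells and cell-free wells as controls. IC50 taken from dose–response curves.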
A general note: Formazan colour is commonly taken as a measure of viable cells.

The next experiment concerns HOP-62. The experiment can be described thus: Cytotoxicity against human HOP62 cells after 72 hrs by MTT assay. Format: functional, cell-based. The conditions noted are these: HOP-62, 72 h. The gist of the method: as §1
Experiment [2] is described as follows: Cytotoxicity against human SKHEP1 cells after 72 hrs by MTT assay. Format: functional, cell-based. The conditions noted are these: SK-HEP1, 72 h.
A further experiment deals with DU-145. The experiment can be described thus: Cytotoxicity against human DU145 cells after 72 hrs by MTT assay. The experiment is classed as functional, cell-based. The conditions noted are these: DU-145, 72 h.
The next experiment relates to OVCAR-3. The experiment can be described thus: Cytotoxicity against human OVCAR3 cells after 72 hrs by MTT assay. Format: functional, cell-based. The conditions noted are these: OVCAR-3, 72 h.
For a further experiment, the system named is HT-29. The experiment can be described thus: Cytotoxicity against human HT-29 cells after 72 hrs by MTT assay. The experiment is classed as functional, cell-based. The conditions noted are these: HT-29, 72 h. The gist of the method:
as §1

In another experiment the test system is CAKI-1. The experiment can be described thus: Cytotoxicity against human Caki1 cells after 72 hrs by MTT assay. The experiment is classed as functional, cell-based. Particulars: CAKI-1, 72 h.
Experiment [3] can be described thus: Cytotoxicity against human ColoR cells after 72 hrs by MTT assay. Format: functional, cell-based. In a few lines: as §1
The test system of another experiment is HCT-116. Description: Cytotoxicity against human HCT116 cells after 72 hrs by MTT assay. Format: functional, cell-based. Particulars: HCT-116, 72 h. In a few lines:
as §1

The subject of the next experiment is COLO 205. Description: Cytotoxicity against human COLO205 cells after 72 hrs by MTT assay. The experiment is classed as functional, cell-based. The conditions noted are these: COLO 205, 72 h. The gist of the method: as §1
A short description of experiment [4]: Cytotoxicity against human 786-O cells. Format: functional, cell-based. The conditions noted are these: 786-0.
Experiment [5] addresses T1, RAC-alpha serine/threonine-protein kinase (Homo sapiens, UniProt P31749). The experiment can be described thus: Inhibition of Akt/mTOR in human 786-O cells assessed as inhibition of nuclear export of transcription factor FOXO1a. Format: cell-based.
A further experiment deals with HOP-92. Description: Cytotoxicity against human HOP92 cells after 72 hrs by MTT assay. The experiment is classed as functional, cell-based. The conditions noted are these: HOP-92, 72 h.
The subject of the next experiment is HCC 2998. Description: Cytotoxicity against human HCC2998 cells after 72 hrs by MTT assay. The experiment is classed as functional, cell-based. The conditions noted are these: HCC 2998, 72 h.
The target in experiment [6] is T2, mTORC1 (Homo sapiens) (UniProt P42345+Q8N122+Q9BVC4). The experiment can be described thus: Inhibition of mTORC1 in human SQ20B cells assessed as AKT phosphorylation after 10 to 12 hrs by pull down assay. Format: cell-based.
T2 sequence (Q8N122 whole entry, looked up, other chains not shown): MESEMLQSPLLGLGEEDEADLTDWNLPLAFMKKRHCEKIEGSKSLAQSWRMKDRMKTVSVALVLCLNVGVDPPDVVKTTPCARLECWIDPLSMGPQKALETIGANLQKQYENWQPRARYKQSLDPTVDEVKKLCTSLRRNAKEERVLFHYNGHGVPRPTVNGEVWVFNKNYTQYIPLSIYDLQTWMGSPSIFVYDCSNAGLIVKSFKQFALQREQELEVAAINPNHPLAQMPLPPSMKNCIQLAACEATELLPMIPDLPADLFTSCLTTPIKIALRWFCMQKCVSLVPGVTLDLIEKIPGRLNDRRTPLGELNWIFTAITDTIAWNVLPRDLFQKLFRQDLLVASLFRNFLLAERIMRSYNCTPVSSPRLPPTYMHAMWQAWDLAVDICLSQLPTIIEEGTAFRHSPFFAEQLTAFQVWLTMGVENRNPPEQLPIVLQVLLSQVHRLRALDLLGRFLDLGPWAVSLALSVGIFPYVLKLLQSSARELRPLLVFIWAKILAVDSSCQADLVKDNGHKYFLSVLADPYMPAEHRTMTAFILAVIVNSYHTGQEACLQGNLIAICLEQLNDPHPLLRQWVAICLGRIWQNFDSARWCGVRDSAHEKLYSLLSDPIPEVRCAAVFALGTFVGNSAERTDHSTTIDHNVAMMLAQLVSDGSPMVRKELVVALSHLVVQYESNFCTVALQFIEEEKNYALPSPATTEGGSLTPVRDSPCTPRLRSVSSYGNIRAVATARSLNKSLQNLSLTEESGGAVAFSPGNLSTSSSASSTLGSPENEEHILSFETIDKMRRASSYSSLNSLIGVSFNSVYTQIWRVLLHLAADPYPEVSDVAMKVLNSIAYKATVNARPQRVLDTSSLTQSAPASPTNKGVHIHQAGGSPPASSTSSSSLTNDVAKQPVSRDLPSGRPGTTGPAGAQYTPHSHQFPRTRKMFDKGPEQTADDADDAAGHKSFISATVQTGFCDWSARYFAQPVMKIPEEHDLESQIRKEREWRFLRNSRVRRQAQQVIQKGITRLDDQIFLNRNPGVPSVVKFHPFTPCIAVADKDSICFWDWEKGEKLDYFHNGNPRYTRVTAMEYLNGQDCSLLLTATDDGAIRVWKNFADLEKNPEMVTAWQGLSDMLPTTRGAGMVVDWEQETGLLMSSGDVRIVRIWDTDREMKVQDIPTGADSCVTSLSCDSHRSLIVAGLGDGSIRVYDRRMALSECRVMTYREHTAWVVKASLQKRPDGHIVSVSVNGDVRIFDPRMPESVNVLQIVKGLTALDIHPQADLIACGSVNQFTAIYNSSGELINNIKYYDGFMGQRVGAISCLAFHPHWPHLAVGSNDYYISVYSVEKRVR
T2 sequence (Q9BVC4 whole entry, looked up, other chains not shown): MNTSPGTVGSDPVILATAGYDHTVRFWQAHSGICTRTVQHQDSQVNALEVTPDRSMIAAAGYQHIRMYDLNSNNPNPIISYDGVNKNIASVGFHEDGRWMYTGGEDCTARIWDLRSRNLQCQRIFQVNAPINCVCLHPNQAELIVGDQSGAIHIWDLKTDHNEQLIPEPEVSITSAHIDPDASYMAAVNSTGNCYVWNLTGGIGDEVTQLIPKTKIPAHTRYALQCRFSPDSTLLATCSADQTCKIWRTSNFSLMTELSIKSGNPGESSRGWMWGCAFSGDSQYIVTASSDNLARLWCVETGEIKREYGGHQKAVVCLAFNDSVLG
In experiment [7] the target is T3, 3-phosphoinositide-dependent protein kinase 1 (Homo sapiens) (UniProt O15530).
T3 sequence (whole entry): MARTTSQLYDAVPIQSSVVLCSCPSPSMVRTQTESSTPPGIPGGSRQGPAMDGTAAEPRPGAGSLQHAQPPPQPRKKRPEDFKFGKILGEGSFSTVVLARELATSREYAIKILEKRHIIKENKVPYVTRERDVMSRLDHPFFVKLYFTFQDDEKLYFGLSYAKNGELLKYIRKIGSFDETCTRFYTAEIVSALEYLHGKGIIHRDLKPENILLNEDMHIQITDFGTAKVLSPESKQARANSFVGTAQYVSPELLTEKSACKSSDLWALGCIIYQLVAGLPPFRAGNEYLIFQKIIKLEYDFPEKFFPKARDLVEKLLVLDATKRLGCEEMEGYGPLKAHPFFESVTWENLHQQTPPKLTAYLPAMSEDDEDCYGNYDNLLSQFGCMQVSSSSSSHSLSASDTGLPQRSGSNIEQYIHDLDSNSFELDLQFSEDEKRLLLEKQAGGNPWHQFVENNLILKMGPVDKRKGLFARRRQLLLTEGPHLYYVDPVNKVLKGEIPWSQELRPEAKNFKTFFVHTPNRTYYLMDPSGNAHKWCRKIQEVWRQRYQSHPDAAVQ
Description: Binding affinity to PDK1 in human SQ20B cells after 10 to 12 hrs by pull down assay. Format: cell-based.

Experiment [8] concerns the target T2, mTORC1 (Homo sapiens). The experiment can be described thus: Inhibition of mTORC1 in human SQ20B cells assessed as inhibition of S6 ribosomal protein phosphorylation after 10 to 12 hrs by pull down assay. Format: cell-based.
Experiment [9] deals with Regulatory-associated protein of mTOR (Homo sapiens) (UniProt Q8N122). Description: Binding affinity to raptor in human SQ20B cells after 10 to 12 hrs by pull down assay. Format: cell-based.
Chain of Regulatory-associated protein of mTOR (Homo sapiens) (Q8N122 whole entry): as the sequence (Q8N122 whole entry, looked up, other chains not shown) above
The test system of experiment [10] is SQ20B. The experiment can be described thus: Binding affinity to PI3K in human SQ20B cells after 10 to 12 hrs by pull down assay. The experiment is classed as cell-based.
Experiment [11] has as its target T1, RAC-alpha serine/threonine-protein kinase. The experiment can be described thus: Binding affinity to Akt in human SQ20B cells after 10 to 12 hrs by pull down assay. The experiment is classed as cell-based.
In experiment [12] the target is Rapamycin-insensitive companion of mTOR (Homo sapiens) (UniProt Q6R327). Description: Binding affinity to rictor in human SQ20B cells after 10 to 12 hrs by pull down assay. Format: cell-based.
Chain of Rapamycin-insensitive companion of mTOR (Homo sapiens) (Q6R327 whole entry): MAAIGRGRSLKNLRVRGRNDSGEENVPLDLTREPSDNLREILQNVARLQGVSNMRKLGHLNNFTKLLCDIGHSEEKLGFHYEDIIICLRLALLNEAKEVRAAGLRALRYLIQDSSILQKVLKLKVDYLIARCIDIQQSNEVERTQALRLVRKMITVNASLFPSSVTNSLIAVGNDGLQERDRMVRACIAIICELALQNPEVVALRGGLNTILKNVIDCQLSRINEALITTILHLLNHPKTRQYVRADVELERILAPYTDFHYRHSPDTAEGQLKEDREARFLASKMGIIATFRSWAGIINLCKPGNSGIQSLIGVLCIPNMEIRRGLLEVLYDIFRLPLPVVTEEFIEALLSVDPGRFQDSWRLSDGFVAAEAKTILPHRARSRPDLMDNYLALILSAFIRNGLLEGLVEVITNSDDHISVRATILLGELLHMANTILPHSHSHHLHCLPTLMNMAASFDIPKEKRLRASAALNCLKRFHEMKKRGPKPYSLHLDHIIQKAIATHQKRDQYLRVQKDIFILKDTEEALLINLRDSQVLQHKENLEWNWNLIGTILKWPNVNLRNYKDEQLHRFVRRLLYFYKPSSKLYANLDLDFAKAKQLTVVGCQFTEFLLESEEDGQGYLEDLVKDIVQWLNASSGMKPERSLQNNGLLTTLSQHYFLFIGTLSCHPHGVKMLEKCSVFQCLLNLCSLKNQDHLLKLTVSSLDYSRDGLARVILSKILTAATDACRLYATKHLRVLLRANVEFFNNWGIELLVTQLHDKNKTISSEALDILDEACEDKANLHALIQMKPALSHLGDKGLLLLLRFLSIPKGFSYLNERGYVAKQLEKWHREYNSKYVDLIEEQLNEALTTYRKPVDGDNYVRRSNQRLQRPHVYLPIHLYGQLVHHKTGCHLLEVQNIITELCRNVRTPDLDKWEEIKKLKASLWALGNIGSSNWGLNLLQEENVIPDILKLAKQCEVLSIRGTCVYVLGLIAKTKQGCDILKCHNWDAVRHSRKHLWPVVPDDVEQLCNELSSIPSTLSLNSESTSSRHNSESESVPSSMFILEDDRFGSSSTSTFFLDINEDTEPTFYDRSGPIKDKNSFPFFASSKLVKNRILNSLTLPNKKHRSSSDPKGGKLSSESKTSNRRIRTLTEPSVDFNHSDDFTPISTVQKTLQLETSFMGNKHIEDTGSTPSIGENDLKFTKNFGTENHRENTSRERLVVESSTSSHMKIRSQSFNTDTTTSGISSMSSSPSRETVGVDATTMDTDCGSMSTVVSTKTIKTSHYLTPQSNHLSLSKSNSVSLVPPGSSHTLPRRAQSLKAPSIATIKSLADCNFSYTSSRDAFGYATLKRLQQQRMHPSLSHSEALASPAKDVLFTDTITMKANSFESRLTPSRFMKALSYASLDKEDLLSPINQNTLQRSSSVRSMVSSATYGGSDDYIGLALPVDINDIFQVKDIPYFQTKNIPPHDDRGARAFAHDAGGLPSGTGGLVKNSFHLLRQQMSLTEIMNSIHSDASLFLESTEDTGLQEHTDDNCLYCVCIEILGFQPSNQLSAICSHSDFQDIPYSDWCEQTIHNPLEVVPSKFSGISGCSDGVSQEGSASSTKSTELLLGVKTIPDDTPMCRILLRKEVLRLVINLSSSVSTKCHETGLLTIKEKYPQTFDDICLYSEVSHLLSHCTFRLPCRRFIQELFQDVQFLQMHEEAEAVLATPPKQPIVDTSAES
Experiment [13] addresses Serine/threonine-protein kinase mTOR (Homo sapiens) (UniProt P42345). The experiment can be described thus: Binding affinity to mTOR in human SQ20B cells after 10 to 12 hrs by pull down assay. The experiment is classed as cell-based.

Calls of active or inactive are those of the source. The calls are words filed in the database; no cut-off is given here.

One may read the IC50 as the point on the concentration scale where inhibition reaches its midpoint.

T1 sequence (P31749 whole entry): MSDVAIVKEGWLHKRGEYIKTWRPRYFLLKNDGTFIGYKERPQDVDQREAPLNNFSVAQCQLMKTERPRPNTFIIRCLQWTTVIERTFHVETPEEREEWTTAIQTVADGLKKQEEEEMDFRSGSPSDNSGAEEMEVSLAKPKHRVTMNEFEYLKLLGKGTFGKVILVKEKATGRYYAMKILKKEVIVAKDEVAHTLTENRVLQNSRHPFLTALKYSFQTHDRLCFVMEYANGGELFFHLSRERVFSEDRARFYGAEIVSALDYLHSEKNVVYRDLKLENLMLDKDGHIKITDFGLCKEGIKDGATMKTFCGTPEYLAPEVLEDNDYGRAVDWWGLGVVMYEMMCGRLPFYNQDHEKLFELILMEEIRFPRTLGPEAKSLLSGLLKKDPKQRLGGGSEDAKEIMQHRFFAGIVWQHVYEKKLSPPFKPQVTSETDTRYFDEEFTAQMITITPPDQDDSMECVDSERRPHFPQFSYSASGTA

As for `NC(=O)C1CCN(Cc2c(O)ccc3oc(Cc4ccccc4)cc23)CC1`, the IC50 with SQ20B [1] was determined as 85 µM.

On to `COc1cccc2cc(-c3nc([C@H]4CC[C@H](C(=O)O)CC4)n4ncnc(N)c34)[nH]c12` [OSI-027], for which the IC50 with HOP-62 was 41 µM; in experiment [2], 3.2 µM; with DU-145, 4.1 µM; with OVCAR-3, 8.1 µM; in the experiment with HT-29, 55 µM; in the experiment with CAKI-1, 1.9 µM. Besides, the IC50 was determined as 5.8 µM in [3], 5.6 µM in the experiment with HCT-116, 5.8 µM with COLO 205 and 1.3 µM in the experiment with SQ20B [1].

For the compound `CN(Cc1c(O)ccc2oc(Cc3ccccc3)cc12)C1CCCCC1`, half-maximal inhibition in the experiment with SQ20B [1] (IC50) required 12 µM.

Take `Oc1ccc2oc(Cc3ccccc3)cc2c1CN1CCOCC1`: in the experiment with SQ20B [1], half-maximal inhibition (IC50) was put at 6.5 µM.

As to `OCCN(Cc1c(O)ccc2oc(Cc3ccccc3)cc12)C1CCCCC1`, in the experiment with SQ20B [1], the midpoint of inhibition, the IC50, lay at 27 µM.

`O=CN1CCN(Cc2c(O)ccc3oc(Cc4ccccc4)cc23)CC1`: the IC50 with SQ20B [1] came to 49 µM.

Take `Oc1ccc2oc(Cc3ccccc3)cc2c1CN1CCC(O)CC1`: the IC50 in the experiment with SQ20B [1] came to 13 µM.

Regarding `CN(CCO)Cc1c(O)ccc2oc(Cc3ccccc3)cc12`, the IC50 in the experiment with SQ20B [1] came to 30 µM.

Compound `OCCOCCN1CCN(Cc2c(O)ccc3oc(Cc4ccccc4)cc23)CC1` had an IC50 in the experiment with SQ20B [1] of 21 µM.

Turning to `CN1CCN(Cc2c(O)ccc3oc(Cc4ccccc4)cc23)CC1`, the IC50 in the experiment with SQ20B [1] turned out to be 18 µM.

`CO[C@H]1C[C@@H]2CC[C@@H](C)[C@@](O)(O2)C(=O)C(=O)N2CCCC[C@H]2C(=O)O[C@H]([C@H](C)C[C@@H]2CC[C@@H](OCCO)[C@H](OC)C2)CC(=O)[C@H](C)/C=C(\C)[C@@H](O)[C@@H](OC)C(=O)[C@H](C)C[C@H](C)/C=C/C=C/C=C/1C` [EVEROLIMUS]: the IC50 in the experiment with HOP-62 was found to be 19 µM; in [2] it was 12 µM; in the experiment on DU-145, 8 µM; with OVCAR-3 it was 16 µM; in the experiment with HT-29, 15 µM; in the experiment with CAKI-1, 14 µM. Also, the IC50 turned out to be 8.7 µM in experiment [3], 12 µM in the experiment on HCT-116, 20 µM with COLO 205 and 5.5 µM in the experiment with SQ20B [1].

In turn, `Oc1ccc2oc(Cc3ccccc3)cc2c1CN1CCc2ccccc2C1` returned a concentration for half-maximal inhibition (IC50) in the experiment on SQ20B [1] of 16 µM.

Turning to `CN(C)Cc1c(O)ccc2oc(Cc3ccccc3)cc12`, the IC50 in experiment [4] came out at 10 µM; in experiment [5], 20 µM; in the experiment on SQ20B [1] it was 33 µM; in the experiment with HOP-92 it was 40 µM; in the experiment with HCC 2998, 40 µM.

For `Oc1ccc2oc(-c3ccccc3)cc2c1CN1CCC(N2CCCCC2)CC1`, the IC50 in the experiment with HOP-62 stood at 54 µM; in experiment [2], 42 µM; in the experiment with DU-145 it was 13 µM; with OVCAR-3 it was 22 µM; in the experiment with HT-29, 45 µM; in the experiment on CAKI-1, 26 µM. For the same compound, the IC50 in experiment [3] turned out to be 18 µM; in the experiment with HCT-116, 57 µM; with COLO 205, 6.3 µM; with SQ20B [1], 2.8 µM.

`O=C(c1ccccc1)c1cc2c(CN3CCC(N4CCCCC4)CC3)c(O)ccc2o1` displayed an IC50 in the experiment on SQ20B [1] of 17 µM.

As for `Oc1ccc2oc(Cc3ccccc3)cc2c1CN1CCC(c2ccccc2)CC1`, the IC50 in the experiment on SQ20B [1] is > 200 µM.

In the case of `O=C(CCC(=O)ON1C(=O)CCC1=O)NCCNC(=O)COC(=O)NCCOCCOCCOCCOCCOCCOCCNC(=O)C1CCN(C2CCN(Cc3c(O)ccc4oc(-c5ccccc5)cc34)CC2)CC1`, the inhibition result at mTORC1 (Homo sapiens) [6] was “Active”. The outcome (in experiment [7]; in [9]; in the experiment with SQ20B [10]; in [11]; in experiment [12]) was inactive. Besides, the inhibition entry on mTORC1 (Homo sapiens) [8] is “Dose-dependent effect”. The result in experiment [13] was Active.

Compound `CN(Cc1ccccc1)Cc1c(O)ccc2oc(Cc3ccccc3)cc12` gave an IC50 in the experiment with SQ20B [1] of 12 µM.

`Oc1ccc2oc(C(O)c3ccccc3)cc2c1CN1CCC(N2CCCCC2)CC1` (stereo not given) returned an IC50 in the experiment with SQ20B [1] of 13 µM.

With `OCCN(CCO)Cc1c(O)ccc2oc(Cc3ccccc3)cc12`, the half-inhibitory concentration (IC50) with SQ20B [1] is > 200 µM.

As to `CCN(CC)Cc1c(O)ccc2oc(Cc3ccccc3)cc12`, the IC50 with SQ20B [1] stood at 12 µM.

Consider `Oc1ccc2oc(Cc3ccccc3)cc2c1CN1CCN(Cc2ccccc2)CC1`, for which the midpoint of inhibition with SQ20B [1], the IC50, lay at 36 µM.

As for `Oc1ccc2oc(Cc3ccccc3)cc2c1CN1CCCC(O)C1` (stereo not given), in the experiment with SQ20B [1], the IC50 is 11 µM.

In turn, `O=C(NCCOCCO)C1CCN(C2CCN(Cc3c(O)ccc4oc(Cc5ccccc5)cc34)CC2)CC1` registered an IC50 with SQ20B [1] of 14 µM.

On to `Oc1ccc2oc(Cc3ccccc3)cc2c1CN1CCC(N2CCCCC2)CC1`, for which the IC50 worked out at 11 µM in the experiment on HOP-62; 11 µM in [2]; 20 µM in the experiment on DU-145; 19 µM in the experiment with OVCAR-3; 5.1 µM in the experiment with HT-29; 6.9 µM in the experiment on CAKI-1. In addition, the IC50 is 3.7 µM in experiment [3], 12 µM in the experiment with HCT-116, 3.1 µM in the experiment on COLO 205 and 3 µM with SQ20B [1].

With `Oc1ccc2oc(Cc3ccccc3)cc2c1CN1CCC(N2CCCC2)CC1`, the inhibition entry at mTORC1 (Homo sapiens) [8] is “Dose-dependent effect”. Besides, the IC50 with SQ20B [1] worked out at 3 µM.

`CON(C)Cc1c(O)ccc2oc(Cc3ccccc3)cc12` showed an IC50 with SQ20B [1] of 40 µM.
